Screening results (PubChem)
Sampled rows, rich in hits. Any-hit rate of the full collection: about 27%.
HIV Rev-RRE inh = inhibitors of HIV-1 Rev-RRE RNA interaction; Rev peptide-RRE RNA binding, FRET; inhibition, % at 8 µM; AID 704; P05866; actives 0.79% (n = 97,000);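 active means inhibition above the screen-wide mean plus 3 SD, cut at about 35% in these data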
Target sequence (P05866 whole entry, looked up): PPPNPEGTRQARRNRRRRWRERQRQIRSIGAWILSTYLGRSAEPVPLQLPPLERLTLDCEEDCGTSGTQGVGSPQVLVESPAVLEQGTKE
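assay system = Cy5-tagged RRE RNA duplex with fluorescein-tagged Rev peptide | incubation = 5 + 15 min at 25 °C | also added = labelled Rev peptide | measure = % inhibition of FRET ratio versus controls | benchmarks = DMSO wells as 0% and neomycin B wells as 100% inhibition | measured by = FRET fluorescence readout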
CYP2C19 inhib = human CYP2C19 inhibition | P33261 | actives 21% (n = 96,000) | CYP2C19 Supersomes, luciferin-H EGE luminescence, 30 min | AID 778 | inhibition, % at 5 µM;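 active means CYP2C19 inhibition above a set limit at 5 µM in the primary screen, cut at about 50% in these data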
Target sequence (P33261 whole entry, looked up): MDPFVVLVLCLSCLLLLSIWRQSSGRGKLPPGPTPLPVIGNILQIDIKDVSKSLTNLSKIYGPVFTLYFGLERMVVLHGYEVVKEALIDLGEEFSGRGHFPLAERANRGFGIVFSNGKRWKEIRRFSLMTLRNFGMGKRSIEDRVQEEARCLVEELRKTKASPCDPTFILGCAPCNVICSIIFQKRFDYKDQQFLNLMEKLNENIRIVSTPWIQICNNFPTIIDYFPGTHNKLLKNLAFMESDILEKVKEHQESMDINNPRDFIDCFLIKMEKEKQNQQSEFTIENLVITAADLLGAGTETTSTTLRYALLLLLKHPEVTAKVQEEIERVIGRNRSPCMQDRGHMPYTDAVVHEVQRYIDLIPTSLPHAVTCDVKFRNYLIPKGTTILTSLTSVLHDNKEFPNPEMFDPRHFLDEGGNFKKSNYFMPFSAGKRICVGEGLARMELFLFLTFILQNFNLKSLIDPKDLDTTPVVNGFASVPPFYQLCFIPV
CYP2C9 inhib = blocks human cytochrome P450 2C9; CYP2C9 Supersomes, luciferin-H conversion, luminescence; inhibition, % at 5 µM; actives 20% (n = 96,000);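 active means blocking of liver enzyme CYP2C9 beyond about 50% at 5 µM, limit read from the data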
Cav32 inh = blocks human Cav3.2 T-type calcium channel | O95180 | actives 4% (n = 100,000) | Cav3.2-expressing cells, Fluo-4 calcium fluorescence FDSS; hits give low values | B-score at 10 µM;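 active means single-dose well whose peak fluorescence ratio is a statistical outlier from its plate by either plate-standardised score or position-corrected B-score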
CYP2C19 act = increases human CYP2C19 enzyme activity. recombinant CYP2C19, luciferin-H EGE luminescence; hits give high values; 0 = fully inhibited enzyme, 1 = untreated enzyme. 96,000 tested, under 10 active. P33261. activation factor at 5 µM;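 active means activation factor of at least 2 at 5 µM in the primary screen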
CYP2C9 act = CYP2C9 (human) activation; P11712; activation factor at 5 µM; AID 1024; recombinant CYP2C9, luciferin-H conversion, luminescence; hits give high values; factor 1 = untreated enzyme, 0 = blocked; actives 1.4% (n = 96,000);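 active means activation factor of 2 or more for CYP2C9 at a 5 µM dose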
A number is an active result; . = inactive; / = not tested or not shown.

SMILES	HIV Rev-RRE inh	CYP2C19 inhib	CYP2C9 inhib	Cav32 inh	CYP2C19 act	CYP2C9 act
Cc1ccc(C2=NOC(C)(c3nnc(-c4ccc(F)cc4)o3)C2)cc1 (configuration not stated)	/	/	/	.	/	/
Cc1ccc(Cn2nnc3c(=O)n(CC(=O)N4CCN(c5ccccc5)CC4)cnc32)cc1	.	.	.	.	.	.
CCOC(=O)c1c(C)n(CC(O)c2ccccc2)c2ccc(O)cc12 (configuration not stated)	.	64	60	.	.	.
COCCCn1cnc2c(c1=O)c1nc3ccccc3nc1n2CCc1ccccc1	.	.	58	.	.	.
O=C1C2ON(c3ccccc3)C(c3ccccn3)C2C(=O)N1c1ccc(Br)cc1 (configuration not stated)	.	.	74	.	.	.
O=C1NCCc2c1[nH]c1c(Cl)ccc(Cl)c21	.	.	.	.	.	2.4
COC(=O)C1=C(N)c2c(F)cccc2C1(C#N)c1ccc(F)cc1 (configuration not stated)	.	65.8	.	-5.65	.	.
CCOc1ccc2[nH]c(=O)c(CN(Cc3cccnc3)C(=O)Nc3ccccc3OC)cc2c1	.	54	.	.	.	.
CCCOC(=O)C1=C(C)NC2=C(C(=O)C(C(=O)OC)C(C)C2)C1c1ccc(N(CC)CC)cc1 (configuration not stated)	.	/	/	-7.3	/	/
O=C1C2ON(c3ccccc3)C(c3ccncc3)C2C(=O)N1c1ccc(Br)cc1 (configuration not stated)	.	100	99	.	.	.
COc1ccc(NC(=O)CSc2nc3c(cc2C#N)CN(C)CC3)cc1	/	.	66	.	.	.
COC(=O)c1ccc(/C=N/NC(=O)CC(=O)NC(C)C)cc1	.	.	.	.	.	.
COC(=O)c1sccc1NC(=O)C1CC=CCC1C(=O)O (configuration not stated)	.	.	.	.	.	.
O=C(NC(NC1CCS(=O)(=O)C1)C(Cl)(Cl)Cl)c1ccc(Br)cc1 (configuration not stated)	.	.	.	.	.	.
CC(C)OC(=O)c1nnn(-c2nonc2N)c1CN1CCc2ccccc2C1	.	.	68.2	.	.	.
Cc1cc(=O)oc2cc(OCC(=O)OCc3nnc(-c4ccccc4)o3)ccc12	.	.	.	.	.	.
Cn1c(SCC(=O)c2ccc3c(c2)OCO3)nnc1-c1ccccn1	.	52	.	.	.	.
CC(C)C(=O)N1CCC(c2nc(-c3ccc(S(=O)(=O)N4CCCC4)cc3)no2)CC1	.	.	.	.	.	.
O=C1C2C3C=CC(C3)C2C(=O)N1c1ccncc1 (configuration not stated)	.	.	.	/	.	.
Oc1c(-c2cc(-c3ccco3)[nH]n2)ccc2ccccc12	.	.	73.5	.	.	.
CCc1nc(-c2ccc(-c3ccc(OC)cc3)nc2OC)no1	.	/	/	.	/	/
Nc1nc(SCC(=O)N2CCc3ccccc32)[nH]c(=O)c1-c1ccccc1	.	.	.	.	.	.
CC1CCN(S(=O)(=O)c2ccc(NC(=O)CN3CCCC(C)C3)cc2)CC1 (configuration not stated)	.	.	.	.	.	.
Cc1cc(C)nc(SCC(=O)N2CCCCC2)n1	.	.	.	.	.	.
O=S(=O)(NCCSc1ccc(Cl)cc1)c1ccc2c(c1)OCCO2	.	86	63	-8.7	.	.
SMILES	HIV Rev-RRE inh	CYP2C19 inhib	CYP2C9 inhib	Cav32 inh	CYP2C19 act	CYP2C9 act
Cc1ccc(S(=O)(=O)C2(C(=O)NC3CCCC3)CC2)cc1	.	.	.	.	.	.
CCN(CC)c1ccc(C2C(C(=O)OCCOC(C)C)=C(C)NC3=C2C(=O)CCC3)cc1 (configuration not stated)	.	.	.	.	.	.
O=[N+]([O-])CC(=Nc1ccc(Cl)cc1)N/N=C\c1oc(O)c2ccccc12	.	.	.	.	.	.
CCC(=O)Nc1cccc(NC(=O)c2cc3ccccc3o2)c1	.	62	.	/	.	.
COC(=O)CSCC(=O)Nc1cc2c(cc1C(C)=O)OCO2	.	.	.	.	.	.
COC(=O)c1sccc1NS(=O)(=O)c1ccc(OC)cc1	.	.	.	.	.	.
Cc1cc(N2CCC3(CC2)OCCO3)n2nc(C)c(-c3ccc(Cl)cc3)c2n1	.	/	/	/	/	/
COC(=O)c1ccsc1NC(=O)CSc1nnnn1-c1ccccc1SC	.	.	.	.	.	2
O=C(NCC(=O)N(Cc1cccs1)C(C(=O)NC1CCCCC1)c1ccncc1)c1ccco1 (configuration not stated)	.	/	/	.	/	/
Cc1ccc(CNC(=O)CCS(=O)(=O)c2ccc(Br)s2)cc1	.	.	.	.	.	.
CCc1ccc2oc(=O)cc(CN3CCN(CCO)CC3)c2c1	.	.	.	.	.	.
COC(=O)C1CCN(C(=O)C(C)Oc2ccc(Cl)cc2Cl)CC1 (configuration not stated)	.	90	.	.	.	.
CCOc1ccc(OCC)c(NC(=O)c2ccc(CNc3c(N4CCOCC4)c(=O)c3=O)cc2)c1	.	.	.	/	.	.
O=C(COC(=O)Cc1ccc(S(=O)(=O)N2CCCCC2)s1)Nc1ccc2c(c1)OCO2	.	66.1	97.9	.	.	.
C#CC(CO)N(CCN(Cc1ccccc1)C(C#C)CO)Cc1ccccc1 (configuration not stated)	.	100	95	-6.7	.	.
O=C(OCC(=O)N1CCc2ccccc21)c1ccc(Cl)nc1	.	.	.	.	.	.
COc1cccc(OCCn2cc(C(=O)c3ccco3)c3ccccc32)c1	.	86.0	98.4	.	.	.
Cc1ccc(S(=O)(=O)N2CCC(n3nnc4cc(C)ccc43)CC2)cc1	.	/	/	.	/	/
CCCCC(=Nc1ccc(N)cc1)C1=C(O)C(C(=O)OC)C(C)(C)CC1=O (configuration not stated)	.	.	51	.	.	.
CN1CCN(CCC(=O)Nc2cccc(F)c2)CC1	.	.	.	-5.04	.	.
O=C(O)c1cc(S(=O)(=O)N2CCOCC2)c(Sc2ccccn2)cc1Sc1ccccn1	/	.	.	.	.	.
CCc1ccc(NC(=O)CCn2cccc2)cc1	.	71.1	.	.	.	.
COc1cccc(COc2cc3ccccc3nc2C)c1	.	.	78	.	.	.
O=C(CSc1ccc2ccccc2c1)Nc1ccncc1	.	97	95	/	.	.
COC(=O)c1ccc(CSc2ncn[nH]2)o1	.	.	.	.	.	.
COc1cccc(-c2nc(Cc3ccc(OC)c(OC)c3)no2)c1	.	58	.	.	.	.
CCOC(=O)c1c(C)[nH]c(C)c1C(=O)COC(=O)[C@@H](NC(=O)c1ccccc1OCC)C(C)C	.	100	98	.	.	.
CC1=C(C(N)=O)C(c2ccccc2F)NC(=O)N1 (configuration not stated)	.	.	53	.	.	.
